Measured values: paper PMC10431048 (CPT: Pharmacometrics & Systems Pharmacology, 2023)
Values joined by “and” are separate entries in the source; they are usually repeats but may differ in a detail not shown here. Equal entries are not always repeated. “Also recorded” adds a separate entry of the source. Where two headings read alike, the source gives them in different places.

Key:
CYP3A = conditions: ref data on file, cited from earlier work
[1] = cited from earlier work
[2] = assay type: in vivo, human; conditions: for change in steady-state AUC vs base: 800 mg once daily
In short: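 Simulated steady-state exposure (AUC, Cmax, Cmin) at 800 mg/day from the final model for a typical white male FSGS subject: 800-mg tablet, median ALKP and CrCL, no moderate or strong CYP3A4 inhibitor. Continuous covariates were set one at a time to 5th and 95th percentiles, and categorical covariates to alternative categories. Multivariate effects came from post hoc individual estimates stratified by covariate category.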

[3] = sparsentan 400 titrating to 800 mg/day vs irbesartan, week 36; cited from earlier work
[4] = mild and moderate hepatic impairment; ref study 021IHFX16009, data on file; cited from earlier work
Population PK model = assay type: in vivo, human
In short: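 Plasma from nine trials (healthy, hepatic-impaired, FSGS; K2EDTA; acetonitrile precipitation; deuterated internal standard) was assayed by LC-MS/MS, 2.00–4000 ng/mL, LLOQ 2 ng/mL; samples below LLOQ were excluded. NONMEM FOCE-I fit: two compartments, lag plus first-order absorption, proportional-plus-additive error, nonlinear Frel above 200 mg, instant CL/F induction after first dose. Covariates: forward p<0.01, backward p<0.001. Bootstrap gave standard errors.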

[5] = mass balance study; ref study 021HVOL16005, data on file; cited from earlier work
[6] = ALKP at the 5th and 95th percentile
[7] = CrCL at the 5th and 95th percentile
[8] = covariates other than moderate/strong CYP3A4 inhibitors, steady-state 800 mg
[9] = log-domain coefficient, vs capsule
[10] = log-domain coefficient, vs white

For `CCCCC1=NC2(CCCC2)C(=O)N1Cc1ccc(-c2ccccc2S(=O)(=O)Nc2noc(C)c2C)c(COCC)c1` [sparsentan], the “interaction with CYP3A in vitro” value (CYP3A; in vitro) is given as “competitive inhibitor and inducer”, the metabolism (CYP3A) is given as “primarily metabolized by CYP3A” and the “reduction in urinary protein to creatinine ratio (UP/C)” value ([1]; sparsentan 200, 400, or 800 mg/day vs irbesartan 300 mg/day, 8 weeks) is given as “higher reduction”. For the same compound, the “rates of patients reaching the FSGS partial remission end point (FPRE)” value ([1]; sparsentan vs irbesartan) was “higher rates”, the “effect of ALKP on AUC” value [2, 6] was less than 15% and the “effect of ALKP on Cmax” value [2, 6] was less than 10%. The “impact of CrCL on AUC” value [2, 7] was less than 20%, the “impact of CrCL on Cmax” value [2, 7] was less than 10% and the “steady-state exposures across race” value ([2]; FSGS, 800-mg tablet) was “comparable”. For the same compound, the “steady-state exposure by age bracket” value ([2]; FSGS, 800-mg tablet, age 8-17, 18-64, >=65 years) was “increase”, the “effect of formulation on steady-state AUC” value ([2]; capsule and crushed tablet compared to tablet) was “unaffected; also recorded: no overall change” and the “increase in steady-state Cmax by formulation” value ([2]; capsule and crushed tablet formulations compared to tablet, 800 mg) was “less than 10%”. For the same compound, the “effect of other covariates on AUC” value [2, 8] was “less than 20%”, the “effect of other covariates on Cmax” value [2, 8] was “less than 20%” and the “impact of sex and race on steady-state AUC” value ([2]; female, White, Black, Asian) was less than 15%. For the same compound, the “impact of sex and race on steady-state Cmax” value ([2]; female, White, Black, Asian) was less than 15%, the “change in steady-state Cmax vs base” value ([2]; moderate CYP3A4 inhibitor comedication) was 16.0% and the “change in steady-state AUC vs base” value ([2]; moderate CYP3A4 inhibitor comedication, FSGS) was 31.4% and 31%. For the same compound, the “change in steady-state AUC vs base” value ([2]; strong CYP3A4 inhibitor comedication, FSGS) was 191.3% and 191%, the “FPRE response, interim results” value [3] was “significantly greater” and the “effect of hepatic impairment on sparsentan exposure” value [4] was “not having a large effect”. The “Vc/F (derived)” value (Population PK model; 800 mg dose) was 69.5 L, the “Vp/F (derived)” value (Population PK model; 800 mg dose) was 17.0 L and the “CL/F (derived)” value (Population PK model; 800 mg dose, single dose, reference subject) was 5.47 L/h. For the same compound, the Q/F (Population PK model; 400-mg dose, reference subject) was 2.03 L/h, the Vp/F (Population PK model; 400-mg dose, reference subject) was 12.1 L and the Vc/F (Population PK model; 400-mg dose, reference subject white female, 400-mg capsule) was 49.3 L. For the same compound, the “effect of co-medications on PK” value (Population PK model; acid reducer (including proton pump inhibitors), P-gp inhibitor, or mild CYP3A4 inhibitor) was “No significant effect”, the “Induction change in CL” value (Population PK model; additional CL at steady-state (CYP3A auto-induction), 400-mg reference subject) was 1.23 L/h and the Ka (Population PK model; capsule (reference)) was 0.740 h⁻¹. For the same compound, the half-life (Population PK model; human, plasma, oral, 800 mg) was 9.6 h, the “Variance Ka” value (Population PK model; interindividual random effect) was 0.474 and the “Variance Vc” value (Population PK model; interindividual random effect) was 0.234. The “Effect on Ka: Crushed tablet” value (Population PK model; [9]) was 0.080, the “Effect on Ka: Tablet” value (Population PK model; [9]) was −0.306 and the “Effect on Vc: Asian” value (Population PK model; [10]) was 0.265. For the same compound, the “Effect on Vc: Black or African American” value (Population PK model; [10]) was 0.309, the “increase of clearance due to CYP3A auto-induction at steady-state” value (Population PK model; steady-state vs first dose) was 32% and the urinary excretion [5] was 2.18 % of the radioactive dose.
